Results reported in ChEMBL document CHEMBL4406794, “N-(7-Cyano-6-(4-fluoro-3-(2-(3-(trifluoromethyl)phenyl)acetamido)phenoxy)benzo[d]thiazol-2-yl)cyclopropanecarboxamide (TAK-632) Analogues as Novel Necroptosis Inhibitors by Targeting Receptor-Interacting Protein Kinase 3 (RIPK3): Synthesis, Structure-Activity Relationships, and in Vivo Efficacy” (J Med Chem, 2019).
pEC50: −log10 of the molar value. The source made the active and inactive calls. The rule behind the calls is not given here.

Experiments:
[1] = biological target: Dual specificity mitogen-activated protein kinase kinase 2 (Homo sapiens) (UniProt P36507); test: Inhibition of wild-type human full length MEK2 (M1 to V400 residues) expressed in mammalian expression system assessed as enzyme remaining activity at 1000 nM by Kinomescan method relative to control
Mus musculus [2] = test: (§1) Protection against TNFalpha/Z-VAD-fmk-induced C57BL/6J mouse model of systemic inflammatory response syndrome at 5 mg/kg, po administered via gavage 2 hrs prior to Z-VAD-fmk addition for 15 mins followed by TNFalpha stimulation for 1 hr and subsequent Z-VAD-fmk addition meaured up to 50 hrs post TNFalpha stimulation relative to control; type: functional
Summary of the method: (§2)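 Overnight-fasted C57BL/6 female mice, n=10 per group. Test compound was given by oral gavage 2 h before mTNF-α. z-VAD-fmk (180 µg) was injected ip, then 15 min later mTNF-α in endotoxin-free PBS was injected iv (400 µg/kg). A second z-VAD-fmk dose (70 µg) was given ip 1 h after TNF. Body temperature and survival were followed against vehicle. One-way ANOVA was used.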

[3] = biological target: Receptor-interacting serine/threonine-protein kinase 3 (Homo sapiens, UniProt Q9Y572); test: Inhibition of RIPK3 phosphorylation in TNFalpha/smac mimetic/Z-VAD-fmk stimulated human HT-29 cells at 1 uM treated prior to TNFalpha/smac mimetic/Z-VAD-fmk stimulation and measured after 2 to 4 hrs by SDS-PAGE based immunoblot assay; type: cell-based
[4] = Tmax in Sprague-Dawley rat at 1 mg/kg, iv by LC-tandem mass spectrometry analysis; type: ADME, organism-based; conditions: in vivo
Summary of the method: (§3)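 Male Sprague-Dawley rats received compound iv (1 mg/kg) or intragastrically (5 mg/kg). The vehicle was 5% DMSO, 10% Tween 80 and 75% saline, at 0.2 or 1 mg/mL. Blood was sampled at several time points and centrifuged at 4 °C. Plasma was stored at -80 °C and analysed by LC/MS/MS. Parameters were derived by noncompartmental analysis of individual animal data.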

Mus musculus [5] = test: as §1, with “at 25” for “at 5”; type: functional; summary of the method: as §2
[6] = biological target: Platelet-derived growth factor receptor alpha (Homo sapiens) (UniProt P16234); test: Inhibition of wild-type human partial length PDGFRA (V575 to D1002 residues) expressed in mammalian expression system assessed as enzyme remaining activity at 1000 nM by Kinomescan method relative to control
HT-29 = test: Anti-necroptotic activity in human HT-29 cells assessed as inhibition of […]/SM-164/Z-VAD-fmk-induced necroptosis measured after 16 hrs by celltiter-glo luminescent cell viability assay; conditions: HT-29, 16 h
[7] = AUC (0 to infinity) in Sprague-Dawley rat at 1 mg/kg, iv by LC-tandem mass spectrometry analysis; type: ADME, organism-based; design: dose 1 mg/kg, time infinity, route intravenous; conditions: in vivo
Summary of the method: (§4)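 Male Sprague-Dawley rats dosed once i.v. at 1 mg/kg or intragastrically at 5 mg/kg. Compound dissolved in 5% DMSO, 10% Tween 80, 75% physiological saline at 0.2 and 1 mg/mL. Blood taken at several time points, plasma spun at 4 °C, stored at -80 °C, assayed by LC/MS/MS. Parameters from individual animals by noncompartmental analysis.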

[8] = biological target: MAP kinase-activated protein kinase 2 (Homo sapiens) (UniProt P49137); test: Inhibition of wild-type human partial length MAPKAPK2 (V48 to D345 residues) expressed in bacterial expression system assessed as enzyme remaining activity at 1000 nM by Kinomescan method relative to control
[9] = Half-life in Sprague-Dawley rat at 1 mg/kg, iv by LC-tandem mass spectrometry analysis; type: ADME, organism-based; conditions: in vivo; summary of the method: as §4
[10] = biological target: Hepatocyte growth factor receptor (Homo sapiens) (UniProt P08581); test: Inhibition of wild-type human partial length MET (D1010 to S1367 residues) expressed in bacterial expression system assessed as enzyme remaining activity at 1000 nM by Kinomescan method relative to control
[11] = biological target: Mixed lineage kinase domain-like protein (Homo sapiens) (UniProt Q8NB16); test: Inhibition of MLKL phosphorylation in TNFalpha/smac mimetic/Z-VAD-fmk stimulated human HT-29 cells at 1 uM treated prior to TNFalpha/smac mimetic/Z-VAD-fmk stimulation and measured after 2 to 4 hrs by SDS-PAGE based immunoblot assay; type: cell-based
[12] = Tmax in Sprague-Dawley rat at 5 mg/kg, po by LC-tandem mass spectrometry analysis; type: ADME, organism-based; conditions: in vivo; summary of the method: as §3
[13] = Apparent volume of distribution at steady state in Sprague-Dawley rat at 1 mg/kg, iv by LC-tandem mass spectrometry analysis; type: ADME, organism-based; conditions: in vivo, read-out: Vdss(app); summary of the method: as §4
[14] = biological target: Mitogen-activated protein kinase 8 (Homo sapiens) (UniProt P45983); test: Inhibition of wild-type human full length JNK1 (M1 to Q384 residues) expressed in mammalian expression system assessed as enzyme remaining activity at 1000 nM by Kinomescan method relative to control
[15] = biological target: Epidermal growth factor receptor (Homo sapiens) (UniProt P00533); test: Inhibition of wild-type human partial length EGFR (R669 to V1011 residues) expressed in bacterial expression system assessed as enzyme remaining activity at 1000 nM by Kinomescan method relative to control
Summary of the method: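 KINOMEscan binding competition. […] Incubation was 1 h at room temperature with shaking, then bead wash and elution with 0.5 μM nonbiotinylated ligand for 30 min. Eluted kinase was quantified by qPCR. Compound was diluted from 40× DMSO stocks to 1000 nM final.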

[16] = Cmax in Sprague-Dawley rat at 5 mg/kg, po by LC-tandem mass spectrometry analysis; type: ADME, organism-based; design: dose 5 mg/kg, route oral; conditions: in vivo; summary of the method: as §4
[17] = AUC (0 to t) in Sprague-Dawley rat at 5 mg/kg, po by LC-tandem mass spectrometry analysis; type: ADME, organism-based; conditions: in vivo; summary of the method: as §4
[18] = biological target: Mitogen-activated protein kinase 3 (Homo sapiens) (UniProt P27361); test: Inhibition of wild-type human full length ERK1 (M1 to P379 residues) expressed in bacterial expression system assessed as enzyme remaining activity at 1000 nM by Kinomescan method relative to control
[19] = biological target: Cyclin-dependent kinase 3 (Homo sapiens) (UniProt Q00526); test: Inhibition of wild-type human full length CDK3 (M1 to H305 residues) expressed in bacterial expression system assessed as enzyme remaining activity at 1000 nM by Kinomescan method relative to control
[20] = Toxicity in Sprague-Dawley rat at 1 mg/kg, iv or 5 mg/kg, po; type: organism-based; conditions: in vivo
[21] = biological target: Inhibitor of nuclear factor kappa-B kinase subunit alpha (Homo sapiens) (UniProt O15111); test: Inhibition of wild-type human full length IKK-alpha (M1 to E745 residues) expressed in mammalian expression system assessed as enzyme remaining activity at 1000 nM by Kinomescan method relative to control
Homo sapiens = species on record: Homo sapiens; test: Selectivity ratio of Kd for human partial length RIPK1 (M1 to K305 residues) expressed in bacterial expression system to Kd for wild-type human partial length RIPK3 (M1 to Q307 residues) expressed in bacterial expression system
[22] = biological target: Serine/threonine-protein kinase B-raf (Homo sapiens) (UniProt P15056); test: Inhibition of wild-type human partial length BRAF (S429 to E741 residues) expressed in mammalian expression system assessed as enzyme remaining activity at 1000 nM by Kinomescan method relative to control

Chain of Platelet-derived growth factor receptor alpha (Homo sapiens) (P16234 whole entry, the tested form may be a part): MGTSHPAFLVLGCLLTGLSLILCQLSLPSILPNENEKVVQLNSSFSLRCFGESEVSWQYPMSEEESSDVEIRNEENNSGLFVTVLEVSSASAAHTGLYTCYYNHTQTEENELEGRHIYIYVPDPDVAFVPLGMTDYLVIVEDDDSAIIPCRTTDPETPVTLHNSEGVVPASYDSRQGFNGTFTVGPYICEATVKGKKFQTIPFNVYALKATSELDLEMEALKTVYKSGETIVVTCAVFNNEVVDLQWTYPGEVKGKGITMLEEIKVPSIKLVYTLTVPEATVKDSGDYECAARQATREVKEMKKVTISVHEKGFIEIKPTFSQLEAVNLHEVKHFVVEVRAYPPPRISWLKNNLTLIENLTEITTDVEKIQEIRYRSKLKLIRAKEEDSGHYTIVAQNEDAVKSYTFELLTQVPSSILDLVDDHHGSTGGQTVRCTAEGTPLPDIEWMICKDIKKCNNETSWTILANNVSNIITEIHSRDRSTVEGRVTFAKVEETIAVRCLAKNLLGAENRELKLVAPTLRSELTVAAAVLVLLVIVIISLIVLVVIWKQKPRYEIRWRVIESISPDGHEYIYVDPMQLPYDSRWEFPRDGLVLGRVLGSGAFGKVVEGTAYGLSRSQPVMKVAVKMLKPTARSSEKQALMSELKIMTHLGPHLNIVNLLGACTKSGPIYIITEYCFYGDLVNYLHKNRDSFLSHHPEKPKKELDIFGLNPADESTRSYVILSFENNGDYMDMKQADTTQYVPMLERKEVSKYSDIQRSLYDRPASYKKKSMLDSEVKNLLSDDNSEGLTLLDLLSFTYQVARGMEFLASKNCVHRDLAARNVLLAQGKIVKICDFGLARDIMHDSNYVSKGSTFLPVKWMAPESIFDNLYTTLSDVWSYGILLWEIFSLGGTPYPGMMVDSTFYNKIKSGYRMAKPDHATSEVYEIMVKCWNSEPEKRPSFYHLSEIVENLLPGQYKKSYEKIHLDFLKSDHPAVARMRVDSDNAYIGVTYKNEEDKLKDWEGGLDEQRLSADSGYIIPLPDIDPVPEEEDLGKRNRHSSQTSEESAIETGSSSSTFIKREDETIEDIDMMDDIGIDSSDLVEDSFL
Chain of Hepatocyte growth factor receptor (Homo sapiens) (P08581 whole entry, the tested form may be a part): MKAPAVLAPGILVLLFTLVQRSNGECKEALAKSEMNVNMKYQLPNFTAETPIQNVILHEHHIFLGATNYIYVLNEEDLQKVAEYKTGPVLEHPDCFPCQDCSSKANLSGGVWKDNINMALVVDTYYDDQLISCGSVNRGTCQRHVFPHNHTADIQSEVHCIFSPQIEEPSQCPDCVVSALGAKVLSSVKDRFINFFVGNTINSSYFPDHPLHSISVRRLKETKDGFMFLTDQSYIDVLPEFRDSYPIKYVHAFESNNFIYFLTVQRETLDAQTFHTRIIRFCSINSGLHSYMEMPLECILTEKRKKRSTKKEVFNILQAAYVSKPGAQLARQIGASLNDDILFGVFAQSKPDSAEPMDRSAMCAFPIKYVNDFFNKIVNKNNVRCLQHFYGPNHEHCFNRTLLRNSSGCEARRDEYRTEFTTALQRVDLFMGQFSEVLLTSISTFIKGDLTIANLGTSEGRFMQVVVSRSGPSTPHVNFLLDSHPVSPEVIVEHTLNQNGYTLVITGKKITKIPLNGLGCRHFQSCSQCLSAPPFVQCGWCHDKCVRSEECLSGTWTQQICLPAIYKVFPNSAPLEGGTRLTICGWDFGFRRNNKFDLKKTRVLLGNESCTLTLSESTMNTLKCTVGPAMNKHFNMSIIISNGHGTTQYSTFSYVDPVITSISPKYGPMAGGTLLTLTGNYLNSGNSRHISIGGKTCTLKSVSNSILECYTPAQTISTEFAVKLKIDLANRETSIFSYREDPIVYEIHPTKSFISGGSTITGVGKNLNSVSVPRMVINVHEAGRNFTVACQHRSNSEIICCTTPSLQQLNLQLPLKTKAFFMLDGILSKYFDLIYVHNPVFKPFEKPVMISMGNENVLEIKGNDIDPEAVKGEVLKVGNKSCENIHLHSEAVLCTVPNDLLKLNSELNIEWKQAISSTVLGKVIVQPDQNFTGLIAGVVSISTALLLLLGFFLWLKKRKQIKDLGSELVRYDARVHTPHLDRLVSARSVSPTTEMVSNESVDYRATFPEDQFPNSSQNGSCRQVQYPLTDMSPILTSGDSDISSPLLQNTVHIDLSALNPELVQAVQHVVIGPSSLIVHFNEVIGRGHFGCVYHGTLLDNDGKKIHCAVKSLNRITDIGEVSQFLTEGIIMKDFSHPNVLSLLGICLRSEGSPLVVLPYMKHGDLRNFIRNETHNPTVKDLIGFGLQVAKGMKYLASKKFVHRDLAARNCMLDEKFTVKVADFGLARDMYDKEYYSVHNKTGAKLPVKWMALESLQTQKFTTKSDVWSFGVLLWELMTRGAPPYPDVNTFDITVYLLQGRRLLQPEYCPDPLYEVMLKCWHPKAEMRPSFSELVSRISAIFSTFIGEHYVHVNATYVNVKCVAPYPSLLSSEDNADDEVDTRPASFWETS
Chain of Receptor-interacting serine/threonine-protein kinase 3 (Q9Y572 whole entry, looked up): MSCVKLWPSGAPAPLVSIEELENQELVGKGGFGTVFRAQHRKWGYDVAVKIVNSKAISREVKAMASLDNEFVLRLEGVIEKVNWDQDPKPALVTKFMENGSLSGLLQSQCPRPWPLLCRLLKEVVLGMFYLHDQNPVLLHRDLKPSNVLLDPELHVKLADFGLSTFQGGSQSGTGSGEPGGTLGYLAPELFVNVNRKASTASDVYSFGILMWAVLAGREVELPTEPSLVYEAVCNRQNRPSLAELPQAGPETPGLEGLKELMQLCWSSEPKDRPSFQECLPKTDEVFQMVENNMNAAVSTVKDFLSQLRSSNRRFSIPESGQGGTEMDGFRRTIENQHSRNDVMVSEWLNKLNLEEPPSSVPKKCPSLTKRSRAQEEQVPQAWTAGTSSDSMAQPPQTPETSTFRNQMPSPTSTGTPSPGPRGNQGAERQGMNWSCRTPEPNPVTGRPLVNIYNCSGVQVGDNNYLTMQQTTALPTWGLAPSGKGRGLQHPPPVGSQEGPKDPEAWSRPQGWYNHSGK
Chain of Epidermal growth factor receptor (Homo sapiens) (P00533 whole entry, the tested form may be a part): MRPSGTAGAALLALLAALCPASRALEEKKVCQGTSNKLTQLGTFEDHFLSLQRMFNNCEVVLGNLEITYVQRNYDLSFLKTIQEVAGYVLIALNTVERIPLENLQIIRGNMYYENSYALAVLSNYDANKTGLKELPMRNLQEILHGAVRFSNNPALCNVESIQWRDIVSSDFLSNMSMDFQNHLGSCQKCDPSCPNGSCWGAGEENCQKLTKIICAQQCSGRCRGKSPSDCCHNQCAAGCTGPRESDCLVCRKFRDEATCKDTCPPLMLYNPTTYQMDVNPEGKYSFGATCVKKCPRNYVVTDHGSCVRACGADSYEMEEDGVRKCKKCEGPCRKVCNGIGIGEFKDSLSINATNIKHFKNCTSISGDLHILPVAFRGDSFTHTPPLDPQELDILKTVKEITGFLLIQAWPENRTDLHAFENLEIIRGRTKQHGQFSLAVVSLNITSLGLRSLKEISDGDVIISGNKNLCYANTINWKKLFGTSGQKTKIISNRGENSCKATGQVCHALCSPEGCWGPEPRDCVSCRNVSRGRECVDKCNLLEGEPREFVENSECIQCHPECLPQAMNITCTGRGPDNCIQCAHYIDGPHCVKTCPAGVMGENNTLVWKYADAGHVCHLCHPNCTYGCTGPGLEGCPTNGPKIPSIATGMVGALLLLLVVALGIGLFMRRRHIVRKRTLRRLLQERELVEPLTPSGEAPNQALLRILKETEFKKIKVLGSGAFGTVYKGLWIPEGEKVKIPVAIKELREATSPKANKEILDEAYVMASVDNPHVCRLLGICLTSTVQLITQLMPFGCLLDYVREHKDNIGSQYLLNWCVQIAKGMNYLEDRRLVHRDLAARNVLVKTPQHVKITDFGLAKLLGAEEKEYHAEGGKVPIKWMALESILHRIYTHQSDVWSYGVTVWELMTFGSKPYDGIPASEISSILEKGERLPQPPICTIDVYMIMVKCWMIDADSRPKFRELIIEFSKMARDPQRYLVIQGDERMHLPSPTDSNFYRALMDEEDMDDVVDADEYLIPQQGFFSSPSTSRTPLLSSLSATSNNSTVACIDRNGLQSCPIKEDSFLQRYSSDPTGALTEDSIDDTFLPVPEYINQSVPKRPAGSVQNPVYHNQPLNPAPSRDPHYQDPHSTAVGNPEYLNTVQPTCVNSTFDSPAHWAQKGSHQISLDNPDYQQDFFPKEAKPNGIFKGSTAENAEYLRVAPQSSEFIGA
Chain of MAP kinase-activated protein kinase 2 (Homo sapiens) (P49137 whole entry, looked up, the tested form may be a part): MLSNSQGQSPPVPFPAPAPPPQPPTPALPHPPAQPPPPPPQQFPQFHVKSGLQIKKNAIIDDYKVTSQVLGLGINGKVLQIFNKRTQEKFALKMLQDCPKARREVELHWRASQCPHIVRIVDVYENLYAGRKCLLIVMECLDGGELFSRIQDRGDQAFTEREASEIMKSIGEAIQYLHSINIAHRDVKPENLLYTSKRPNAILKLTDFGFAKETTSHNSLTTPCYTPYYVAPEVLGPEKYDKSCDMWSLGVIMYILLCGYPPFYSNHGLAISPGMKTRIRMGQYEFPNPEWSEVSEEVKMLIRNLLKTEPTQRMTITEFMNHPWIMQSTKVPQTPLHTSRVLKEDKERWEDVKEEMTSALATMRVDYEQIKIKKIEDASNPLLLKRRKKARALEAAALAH
Chain of Mixed lineage kinase domain-like protein (Homo sapiens) (Q8NB16 whole entry, the tested form may be a part): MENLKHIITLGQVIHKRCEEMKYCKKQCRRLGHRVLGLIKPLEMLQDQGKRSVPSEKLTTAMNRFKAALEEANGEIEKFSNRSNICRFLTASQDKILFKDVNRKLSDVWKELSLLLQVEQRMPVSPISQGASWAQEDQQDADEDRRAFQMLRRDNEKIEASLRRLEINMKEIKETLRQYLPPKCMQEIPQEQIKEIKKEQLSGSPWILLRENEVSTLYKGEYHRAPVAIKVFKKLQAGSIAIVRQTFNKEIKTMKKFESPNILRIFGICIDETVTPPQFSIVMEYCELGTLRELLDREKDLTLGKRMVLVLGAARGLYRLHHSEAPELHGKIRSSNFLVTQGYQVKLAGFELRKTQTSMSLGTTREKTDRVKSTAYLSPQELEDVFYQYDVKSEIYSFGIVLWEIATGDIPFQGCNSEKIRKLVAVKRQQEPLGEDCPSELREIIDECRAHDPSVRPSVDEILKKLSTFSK

O=C(Nc1cccc(Br)c1)Nc1cc(Oc2ccc3nc(NC(=O)C4CC4)sc3c2)ccc1F
Activity [1]: 83%
Activity (Mus musculus [2]): 90%
inhibition [3]: Active
Tmax [4]: 4.98 min
Activity (Mus musculus [5]): 100%
Activity [6]: 5.3%
pEC50 (HT-29): 6.36
AUC(0-inf) [7]: 6500 ng·h/mL
Activity [8]: 100%
half-life [9]: 15.4 h
Activity [10]: 14%
inhibition [11]: Active
Tmax [12]: 8.67 h
Vd [13]: 3.49 L/kg
Activity [14]: 79%
Activity [15]: 33%
Cmax [16]: 345 ng/mL
AUC(0-t) [17]: 7010 ng·h/mL
Activity [18]: 100%
Activity [19]: 96%
Activity [20]: Non-Toxic
Activity [21]: 100%
Ratio (Homo sapiens): > 61.7
Activity [22]: 3.6%
